Columns and labels:
[1] = AUClast in CD-1 mouse at 10 mg/kg, po measured up to 24 hrs; format: ADME, organism-based; parameters: route oral, dose 10 mg/kg, time <=24; conditions: in vivo
[2] = test system: Mus musculus; test: Gastroprokinetic activity in CD-1 mouse assessed as stimulation of gastrointestinal motility by measuring total fecal weight at 100 mg/kg, po measured after 2 hrs (reference value: 0.13 +/-0.02 g); format: functional
[3] = test system: Mus musculus; test: Gastroprokinetic activity in CD-1 mouse assessed as stimulation of gastrointestinal motility by measuring fecal number at 100 mg/kg, po measured after 2 hrs (reference value: 5.3 +/-0.7); format: functional
[4] = Toxicity in CD-1 mouse assessed as effect on behavioral change at 1 to 100 mg/kg, po measured up to 6 hrs; format: organism-based; conditions: in vivo, dose 1-100 mg/kg
Method in brief: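 CD-1 mice dosed orally at 1, 10 or 100 mg/kg or with formulation vehicle (N = 12/group). General health status, locomotion and general behaviour observed at 1, 2, 3 and 6 h after treatment, alongside fecal collection in single grid-floored cages.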

AUC(0-t) at 24 h [1] [ng·h/mL] | Structure (SMILES) | Activity [2] [g] | Activity [3] | Activity [4]
94.3 | Clc1cnc(CNc2ccc3cnsc3c2)s1 |  |  | 
 | Clc1cnc(CNc2cc3sncc3cc2Cl)s1 | 0.31 | 10.2 | Non-Toxic

From ChEMBL document CHEMBL4823260, “From High-Throughput Screening to Target Validation: Benzo[d]isothiazoles as Potent and Selective Agonists of Human Transient Receptor Potential Cation Channel Subfamily M Member 5 Possessing In Vivo Gastrointestinal Prokinetic Activity in Rodents” (J Med Chem, 2021)
